From ChEMBL document CHEMBL4673180, “Synthesis of quinone imine and sulphur-containing compounds with antitumor and trypanocidal activities: redox and biological implications” (RSC Med Chem, 2020)

Columns and labels:
Trypanosoma cruzi = experiment: Antitrypanosomal activity against Trypanosoma cruzi Y strain bloodstream trypomastigotes assessed as lysis of parasite in presence of 5 % mouse blood incubated for 24 hrs by Neubauer chamber method; assay type: functional, organism-based
In short: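 Y strain bloodstream trypomastigotes came from infected albino mice at peak parasitaemia, purified by differential centrifugation, in RPMI at 10^7 cells/mL with 10% mouse blood. They were mixed 1:1 with compound at twice the final concentration (5% blood final), 24 h at 4 °C, with DMSO ≤0.4% final. Neubauer chamber counting; IC50 is 50% lysis; at least three independent experiments.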

[1] = Cytotoxicity against albino Swiss mouse peritoneal macrophages assessed as reduction in cell viability incubated for 24 hrs by Presto blue assay; assay type: tissue-based, Macrophage; details: read-out: LC50
In short: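 Primary peritoneal macrophages from Albino Swiss mice were seeded at 2.5 × 10^4 cells per well in RPMI-1640 (pH 7.2, 10% FBS, 2 mM glutamine) and grown 24 h at 37 °C. They were then treated 24 h at 37 °C with compound from DMSO stock (final DMSO ≤0.4%).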

HCT-116 = experiment: Cytotoxicity against human HCT-116 cells assessed as reduction in cell viability after 72 hrs by MTT assay; assay type: functional, cell-based; details: HCT-116, 72 h
In short: (§1)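 Cells were grown in medium with 10% FBS, 2 mM L-glutamine, penicillin and streptomycin at 37 °C, 5% CO2. Seeding per well was 0.1 × 10^6 for leukaemia, PC3, L929 and NCI-H460, and 0.7 × 10^5 for HCT-116. Compounds in DMSO (0.1% final) were applied for 72 h. MTT (0.5 mg/mL) was added for 3 h, formazan dissolved in DMSO, and absorbance read at 550 nm. IC50 by nonlinear regression; three independent experiments in triplicate.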

NCI-H460 = experiment: Cytotoxicity against human NCI-H460 cells assessed as reduction in cell viability after 72 hrs by MTT assay; assay type: functional, cell-based; details: NCI-H460, 72 h
In short: as §1, with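 “CO2.” for “CO2. Seeding per well was 0.1 × 10^6 for leukaemia, PC3, L929 and NCI-H460, and 0.7 × 10^5 for HCT-116.”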

PC-3 = experiment: Cytotoxicity against human PC-3 cells assessed as reduction in cell viability after 72 hrs by MTT assay; assay type: functional, cell-based; details: PC-3, 72 h; in short: as §1
HL-60 = experiment: Cytotoxicity against human HL-60 cells assessed as reduction in cell viability after 72 hrs by MTT assay; assay type: functional, cell-based; details: HL-60, 72 h
In short: as §1, with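 “CO2.” for “CO2. Seeding per well was 0.1 × 10^6 for leukaemia, PC3, L929 and NCI-H460, and 0.7 × 10^5 for HCT-116.”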

K562 = experiment: Cytotoxicity against human K562 cells assessed as reduction in cell viability after 72 hrs by MTT assay; assay type: functional, cell-based; details: K562, 72 h; in short: as §1
[2] = Cytotoxicity against human Lucena1 cells assessed as reduction in cell viability after 72 hrs by MTT assay; assay type: functional, cell-based; details: Lucena 1, 72 h; in short: as §1
L929 = experiment: Cytotoxicity against mouse L929 cells assessed as reduction in cell viability after 72 hrs by MTT assay; assay type: cell-based; details: L929, 72 h; in short: as §1
[3] = Selectivity index, ratio of IC50 for mouse L929 cells to IC50 for human HCT116 cells after 72 hrs by MTT assay; assay type: toxicity; details: L929 cells versus HCT116 cells, read-out: Ratio IC50
In short: (§2)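 Both cell types were kept in medium with 10% FBS, 2 mM L-glutamine and penicillin/streptomycin at 37 °C, 5% CO2. Seeding was 0.7 × 10^5 cells per well for HCT-116, 0.1 × 10^6 for the other lines. Cells got compound in DMSO (0.1% final) for 72 h, then 0.5 mg/mL MTT for 3 h, with formazan read at 550 nm. IC50 came from nonlinear regression over three independent experiments in triplicate. SI is the L929 IC50 divided by the cancer-line IC50.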

[4] = Selectivity index, ratio of IC50 for mouse L929 cells to IC50 for human NCI-H460 cells after 72 hrs by MTT assay; assay type: toxicity; details: L929 cells versus NCI-H460 cells, read-out: Ratio IC50; in short: as §2
[5] = Selectivity index, ratio of IC50 for mouse L929 cells to IC50 for human PC3 cells after 72 hrs by MTT assay; assay type: toxicity; details: L929 cells versus PC3 cells, read-out: Ratio IC50; in short: as §2
[6] = Selectivity index, ratio of IC50 for mouse L929 cells to IC50 for human HL-60cells after 72 hrs by MTT assay; assay type: toxicity; details: L929 cells versus HL-60 cells, read-out: Ratio IC50; in short: as §2
[7] = Selectivity index, ratio of IC50 for mouse L929 cells to IC50 for human K-562 cells after 72 hrs by MTT assay; assay type: toxicity; details: L929 cells versus K-562 cells, read-out: Ratio IC50; in short: as §2
[8] = Selectivity index, ratio of IC50 for mouse L929 cells to IC50 for human Lucena1 cells after 72 hrs by MTT assay
In short: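 Selectivity index is the ratio of IC50 in murine L929 fibroblasts to IC50 in Lucena 1 cells, each measured by 72 h MTT assay (absorbance 550 nm). IC50 values came from nonlinear regression of three independent experiments in triplicate.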

[9] = Selectivity index, ratio of LC50 for cytotoxicity against albino Swiss mouse peritoneal macrophages to IC50 for Antitrypanosomal activity against Trypanosoma cruzi Y strain bloodstream trypomastigotes assessed as lysis of parasite in presence of 5 % mouse blood; assay type: toxicity
In short: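 Y-strain bloodstream trypomastigotes came from infected albino mice at peak parasitaemia and were purified by differential centrifugation. They were resuspended at 10^7/mL in RPMI with 10% mouse blood and mixed 1:1 with compound at twice the final concentration (DMSO ≤0.4%). Incubation was 24 h at 4 °C (5% blood per footnote).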

SMILES	IC50 (Trypanosoma cruzi) [µM]	CC50 at 24 h [1] [µM]	IC50 (HCT-116) [µM]	IC50 (NCI-H460) [µM]	IC50 (PC-3) [µM]	IC50 (HL-60) [µM]	IC50 (K562) [µM]	IC50 [2] [µM]	IC50 (L929) [µM]	selectivity ratio at 72 h [3]	selectivity ratio at 72 h [4]	selectivity ratio at 72 h [5]	selectivity ratio at 72 h [6]	selectivity ratio at 72 h [7]	Ratio IC50 [8]	selectivity ratio [9]
Cc1ccc(S(=O)(=O)n2cc(COC3=C/C(=N\c4ccc(Cl)cc4)c4ccccc4C3=O)nn2)cc1	> 500	> 100	9.44	12.1	> 20	6.92	9.8	3.16	> 20	2	1.6	1	2.8	2	6.1	–
CC(=O)c1ccc(/N=C2\C=C(OCc3cn(S(=O)(=O)c4ccc(C)cc4)nn3)C(=O)c3ccccc32)cc1	> 500	40.6	6.27	15.8	3.91	5.3	5.52	6.46	10.8	1.7	0.7	2.7	2	1.9	1.7	> 12.3
C#CCOC1=C/C(=N\c2ccccc2)c2ccccc2C1=O	–	–	> 20	> 20	14.1	17.4	> 20	> 20	> 20	1.2	1.6	2.5	2	1	1.5	–
C#CCOC1=C/C(=N\c2ccc(C(C)=O)cc2)c2ccccc2C1=O	–	–	> 20	> 20	12.5	> 20	> 20	16.2	> 20	1	1	24	1.1	1	1.9	–
C#CCOC1=C/C(=N\c2ccc(I)cc2)c2ccccc2C1=O	–	–	16.5	> 20	> 20	11.9	17	15.1	> 20	1.5	1	1	2	1.4	1.6	–
Cc1ccc(S(=O)(=O)n2cc(COC3=C/C(=N\c4ccc(I)cc4)c4ccccc4C3=O)nn2)cc1	> 500	> 100	> 16.4	> 16.4	> 16.4	6.31	10.8	2.9	> 16.4	1	1	1	2.6	1.5	5.6	–
COc1cccc2c1C(=O)c1c(O)c3c(c(O)c1C2=O)C[C@@](O)(C(=O)CO)C[C@@H]3O[C@H]1C[C@H](N)[C@H](O)[C@H](C)O1 [DOXORUBICIN]	–	–	–	–	–	–	0.49	0.18	–	–	–	–	–	–	–	–
C#CCOC1=C/C(=N\c2ccc(OC)cc2)c2ccccc2C1=O	–	–	10.7	9.45	8.82	7.18	> 20	11.4	> 20	2.9	3.3	3.6	4.4	1	2.8	–
C#CCOC1=C/C(=N\c2ccc(C)cc2)c2ccccc2C1=O	–	–	> 20	16.9	18.4	12	> 20	14.1	> 20	1.6	2	1.8	2.8	1.5	2.4	–
C#CCOC1=C/C(=N\c2ccc(Br)cc2)c2ccccc2C1=O	–	–	> 20	> 20	15.9	14.2	> 20	12.5	> 20	1.2	1.3	1.7	1.9	1.2	2.2	–
Cc1ccc(S(=O)(=O)n2cc(COC3=C/C(=N\c4ccc(F)cc4)c4ccccc4C3=O)nn2)cc1	> 500	26.9	5.75	7.36	2.03	7.52	7.7	6.58	> 20	3.5	2.7	9.8	2.6	2.6	3	> 18.6
C#CCOC1=C/C(=N\c2ccc(F)cc2)c2ccccc2C1=O	–	–	18.7	17	> 20	9.2	13.5	17	> 20	1.8	1.9	1	3.6	2.4	1.9	–
Cc1ccc(/N=C2\C=C(OCc3cn(S(=O)(=O)c4ccc(C)cc4)nn3)C(=O)c3ccccc32)cc1	> 500	88.5	3.61	8.02	2.65	5.42	6.22	1.44	17.7	4.9	2.2	6.7	3.3	2.9	12.3	> 5.65
Cc1ccc(S(=O)(=O)n2cc(COC3=C/C(=N\c4ccccc4)c4ccccc4C3=O)nn2)cc1	> 500	80.8	5.37	7.22	> 20	6.71	12.2	3.67	> 20	3.8	2.9	1	3.1	1.7	5.6	> 6.19
